Consider two compounds from ChEMBL document CHEMBL1275434, “In vitro evaluation of CBR-2092, a novel rifamycin-quinolone hybrid antibiotic: studies of the mode of action in Staphylococcus aureus” (Antimicrob Agents Chemother, 2008).

Assay [1] concerns Staphylococcus aureus. In words: Antimicrobial activity against Staphylococcus aureus CB1884. Type of assay: functional.
In assay [2] the test system is Staphylococcus aureus. Description: Antimicrobial activity against Staphylococcus aureus CB370 harboring rpoB H481Y mutant gene. The assay is classed as functional.
The test system of assay [3] is Staphylococcus aureus. In words: Antimicrobial activity against Staphylococcus aureus CB814 harboring […] and parC S80F mutant genes. Type of assay: functional.
Assay [4] deals with Staphylococcus aureus. Description: Antimicrobial activity against Staphylococcus aureus CB1952 harboring rpoB S486L, gyrA […], gyrA E88Q, gyrA G532S, parC S80F, parC E84L mutant genes selected after CBR-2092 exposure for 21 days. Type of assay: functional. Particulars: CB1952, 504 h.
Assay [5] concerns Staphylococcus aureus. In words: Antimicrobial activity against Staphylococcus aureus CB815 harboring rpoB H481Y, gyrA […] and parC S80F mutant genes. The assay is classed as functional.
Assay [6] has as its system Staphylococcus aureus. In words: Antimicrobial activity against Staphylococcus aureus CB1953 harboring rpoB H481Y, gyrA S84L, gyrA V598I, parC S80F, parC R570H mutant genes selected after CBR-2092 exposure for 7 days. Type of assay: functional. The conditions noted are these: CB1953, 168 h.
Assay [7] relates to Staphylococcus aureus. Description: Antimicrobial activity against Staphylococcus aureus CB1954 harboring rpoB H481Y, gyrA S84L, K809 deficient gyrA, parC S80F, parC A523D mutant genes selected after CBR-2092 exposure for 7 days. Type of assay: functional. Particulars: CB1954, 168 h. Summed up: (§1)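 CLSI broth microdilution MIC in cation-adjusted Mueller-Hinton (MHII) broth supplemented with 0.002% (vol/vol) polysorbate 80, included to limit compound loss to plastic surfaces.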

Assay [8] deals with Staphylococcus aureus. In words: Antimicrobial activity against Staphylococcus aureus CB1947 harboring rpoB H481Y, gyrA S84L, E697 deficient gyrA, parC G167V mutant genes selected after CBR-2092 exposure for 20 days. Particulars: CB1947, 480 h.
Assay [9] deals with Staphylococcus aureus. In words: Activity at Staphylococcus aureus wild-type DNA topoisomerase 4 subunit ParC. Summed up: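 Recombinant S. aureus topoisomerase IV (wild-type ParC with ParE; specific activity 25 to 30 U per μg). Stopped with SDS/proteinase K. Linear DNA quantified on gel; CC50 is the mean of two or more assays.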
The test system of assay [10] is Staphylococcus aureus. Description: Activity at Staphylococcus aureus DNA topoisomerase 4 subunit ParC S80F mutant.
Assay [11] has as its system Staphylococcus aureus. In words: Activity at Staphylococcus aureus wild-type GyrA. Summed up: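 Recombinant S. aureus gyrase (wild-type GyrA with His-tagged GyrB; 250 U per μg). SDS/proteinase K stop. Gel quantitation of linear cleavage product gave CC50, the mean of two or more assays.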
Assay [12] relates to DNA gyrase subunit A (Staphylococcus aureus), P20831 [S84L]. Description: Activity at Staphylococcus aureus wild-type GyrA S84L mutant.
Assay [13] concerns Staphylococcus aureus. In words: Antimicrobial activity against Staphylococcus aureus CB190 by broth microdilution method. The assay is classed as functional. In general terms: Dilution methods test growth across graded concentrations, often in twofold steps.
The test system of assay [14] is Staphylococcus aureus. In words: Antimicrobial activity against Staphylococcus aureus CB811 harboring quinolone-resistant gyrA S84L mutant gene by broth microdilution method. The assay is classed as functional. Summed up: as §1
Assay [15] deals with Staphylococcus aureus. Description: Antimicrobial activity against Staphylococcus aureus CB808 harboring quinolone-resistant parC S80F mutant gene by broth microdilution method. Type of assay: functional. Summed up: as §1
The test system of assay [16] is Staphylococcus aureus. Description: Antimicrobial activity against Staphylococcus aureus CB814 harboring fluoroquinolone-resistant gyrA S84L and parC S80F mutant genes by broth microdilution method. The assay is classed as functional. Summed up:
as §1

Assay [17] has as its system Staphylococcus aureus. In words: Antimicrobial activity against Staphylococcus aureus CB370 harboring rifampin-resistant rpoB H481Y mutant gene by broth microdilution method. The assay is classed as functional. Summed up:
as §1

Assay [18] relates to Staphylococcus aureus. Description: Antimicrobial activity against Staphylococcus aureus CB812 harboring rpo B H481Y and gyrA S84L mutant genes by broth microdilution method. Type of assay: functional. Summed up:
as §1

The subject of assay [19] is Staphylococcus aureus. Description: Antimicrobial activity against Staphylococcus aureus CB809 harboring rpoB H481Y and parC S80F mutant genes by broth microdilution method.
Assay [20] relates to Staphylococcus aureus. In words: Antimicrobial activity against Staphylococcus aureus CB815 harboring rpoB H481Y, gyrA S84L and parC S80F mutant genes by broth microdilution method.

Each structure is given as a SMILES string. Converted amounts (≈) assume the structure as drawn.

Regarding `CCBr` [BROMOETHANE], the MIC stood at 2 µg/mL (≈ 18.4 µM) against Staphylococcus aureus [1]; 4 µg/mL (≈ 36.7 µM) in the assay on Staphylococcus aureus [2]; 4 µg/mL (≈ 36.7 µM) against Staphylococcus aureus [3]; 4 µg/mL (≈ 36.7 µM) with Staphylococcus aureus [4]; 4 µg/mL (≈ 36.7 µM) against Staphylococcus aureus [5]; 4 µg/mL (≈ 36.7 µM) with Staphylococcus aureus [6]. The MIC in the assay on Staphylococcus aureus [7] and with Staphylococcus aureus [8] was 4 µg/mL (≈ 36.7 µM) throughout.
Take `COc1c(N2CCNC(C)C2)c(F)cc2c(=O)c(C(=O)O)cn(C3CC3)c12` (stereo not given) [GATIFLOXACIN]: the CC50 in the assay with Staphylococcus aureus [9] turned out to be 0.22 µM; in the assay on Staphylococcus aureus [10], 13 µM; in the assay with Staphylococcus aureus [11], 0.7 µM; in [12], 18 µM. In addition, the MIC in the assay with Staphylococcus aureus [13] worked out at 0.06 µg/mL (≈ 0.16 µM); in the assay on Staphylococcus aureus [14] it was 0.12 µg/mL (≈ 0.32 µM); in the assay on Staphylococcus aureus [15], 0.25 µg/mL (≈ 0.666 µM); against Staphylococcus aureus [16] it was 8 µg/mL (≈ 21.3 µM); in the assay on Staphylococcus aureus [17], 0.06 µg/mL (≈ 0.16 µM); against Staphylococcus aureus [18], 0.12 µg/mL (≈ 0.32 µM). Also, the MIC worked out at 0.25 µg/mL (≈ 0.666 µM) in the assay with Staphylococcus aureus [19] and 8 µg/mL (≈ 21.3 µM) in the assay with Staphylococcus aureus [20].

As usually defined, the MIC is the least concentration at which growth counts as inhibited.
